Active and inactive are the calls of the source. The rule behind the calls is not given here. *1 amine or outer side, *2 acyl side, *3 side chain or, on linkers, in order; H or OH if unused. Where a SMILES comes first, the peptide text is derived from it. [ ]: non-standard residue; d: D form. The star is where a group is joined. X4 = O=C(Nc1ccc(C(F)(F)F)cc1)c1cc(/C=N\OCC(=O)*)ccc1O; X2 = C/C(=N\OCC(=O)*)c1ccc(NC(=O)c2cc(Br)ccc2O)cc1; X1 = C/C(=N\OCC(=O)[*:2])c1ccc(N[*:1])cc1; Benzoyl(5-Br-2-OH) = O=C(c1cc(Br)ccc1O)*; Palmitoyl = CCCCCCCCCCCCCCCC(=O)*; Decanoyl = CCCCCCCCCC(=O)*; X3 = O=C(c1cc(Cl)ccc1O)*; Butyryl = CCCC(=O)*
Tested on: Mycobacterium tuberculosis
Experiment: Antimycobacterial activity against isoniazid and rifampicin resistant Mycobacterium tuberculosis A8 ATCC 35822 assessed as reduction in colony forming unit after 28 days by serial dilution method
Format: functional, organism-based
Conditions: time 28.0 day
Procedure, shortened: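 After the 4-week MIC incubation in Sula semisynthetic medium (pH 6.5), growth inhibition confirmed by plating on Löwenstein-Jensen solid medium and counting colony forming units.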

Row | SMILES | Activity
1 | C/C(=N\OCC(=O)N[C@H](C(=O)O)[C@@H](C)O)c1ccc(NC(=O)c2cc(Br)ccc2O)cc1 | Active
2 | C/C(=N\OCC(=O)NCC(=O)O)c1ccc(NC(=O)c2cc(Br)ccc2O)cc1 | Active
3 | C/C(=N\OCC(=O)NCC(=O)N[C@@H](Cc1ccccc1)C(=O)N[C@@H](CC(C)C)C(=O)NCC(=O)N[C@H](C(=O)N[C@@H](CCCCN)C(=O)N1CCC[C@@H]1C(=O)N1CCC[C@H]1C(=O)N[C@H](CCCNC(=N)N)C(=O)O)[C@@H](C)O)c1ccc(NC(=O)c2cc(Br)ccc2O)cc1 | Active
4 | C/C(=N\OCC(=O)NCC(=O)N[C@@H](Cc1ccccc1)C(=O)N[C@@H](CC(C)C)C(=O)NCC(=O)N[C@H](C(=O)N[C@@H](CCCCN)C(=O)N1CCC[C@@H]1C(=O)N[C@H](CCCCN)C(=O)NCC(=O)N[C@@H](C(=O)N[C@H](CCCCN)C(=O)N1CCC[C@H]1C(=O)N[C@H](CCCCN)C(=O)NCC(=O)N[C@@H](C(=O)N[C@@H](CCCCN)C(=O)N1CCC[C@@H]1C(=O)N[C@H](CCCCN)C(=O)NCC(=O)N[C@@H](C(=O)N[C@H](CCCCN)C(=O)N1CCC[C@H]1C(=O)N[C@H](CCCCN)C(=O)NCC(N)=O)[C@H](C)O)[C@H](C)O)[C@H](C)O)[C@@H](C)O)c1ccc(NC(=O)c2cc(Br)ccc2O)cc1 | Active
5 | C/C(=N\OCC(=O)NCC(=O)N[C@@H](Cc1ccccc1)C(=O)N[C@@H](CC(C)C)C(=O)NCC(=O)N[C@H](C(=O)N[C@@H](CCCCN)C(=O)N1CCC[C@@H]1C(=O)N[C@H](CCCNC(=N)N)C(=O)O)[C@@H](C)O)c1ccc(NC(=O)c2cc(Br)ccc2O)cc1 | Active
6 | C/C(=N\OCC(=O)N[C@H](C(=O)N[C@@H](CCCCN)C(=O)N1CCC[C@H]1C(=O)N1CCC[C@@H]1C(=O)N[C@H](CCCNC(=N)N)C(=O)O)[C@@H](C)O)c1ccc(NC(=O)c2cc(Br)ccc2O)cc1 | Active
7 | C/C(=N\OCC(=O)NCCCC[C@H](NC(=O)[C@@H]1CCCN1C(=O)[C@H](CCCCN)NC(=O)[C@@H](NC(=O)CNC(=O)[C@H](CCCCNC(=O)CO/N=C(\C)c1ccc(NC(=O)c2cc(Br)ccc2O)cc1)NC(=O)[C@@H]1CCCN1C(=O)[C@H](CCCCN)NC(=O)[C@@H](NC(=O)[C@H](CCCNC(=N)N)NC(=O)[C@@H]1CCCN1C(=O)[C@H](CCCCN)NC(=O)[C@@H](N)[C@@H](C)O)[C@@H](C)O)[C@@H](C)O)C(=O)NCC(=O)O)c1ccc(NC(=O)c2cc(Br)ccc2O)cc1 (H-TKPRTKPK(X2)GTKPK(X2)G-OH) | Active
8 | CCCCCCCCCCCCCCCC(=O)NCCCC[C@H](NC(=O)[C@@H]1CCCN1C(=O)[C@H](CCCCN)NC(=O)[C@@H](NC(=O)CO/N=C(\C)c1ccc(NC(=O)c2cc(Cl)ccc2O)cc1)[C@@H](C)O)C(=O)NCC(=O)N[C@H](C(=O)N[C@@H](CCCCN)C(=O)N1CCC[C@H]1C(=O)N[C@@H](CCCCN)C(=O)NCC(=O)N[C@H](C(=O)N[C@@H](CCCCN)C(=O)N1CCC[C@H]1C(=O)N[C@@H](CCCCN)C(=O)NCC(=O)N[C@H](C(=O)N[C@@H](CCCCN)C(=O)N1CCC[C@H]1C(=O)N[C@@H](CCCCN)C(=O)NCC(N)=O)[C@@H](C)O)[C@@H](C)O)[C@@H](C)O (X3-[X1]TKPK(Palmitoyl)GTKPKGTKPKGTKPKG-NH2) | Active
9 | C/C(=N\OCC(=O)N[C@H](C(=O)N[C@@H](CCCCN)C(=O)N1CCC[C@H]1C(=O)N[C@@H](CCCCN)C(=O)NCC(=O)N[C@H](C(=O)N[C@@H](CCCCN)C(=O)N1CCC[C@H]1C(=O)N[C@@H](CCCCN)C(=O)NCC(=O)N[C@H](C(=O)N[C@@H](CCCCN)C(=O)N1CCC[C@H]1C(=O)N[C@@H](CCCCN)C(=O)NCC(=O)N[C@H](C(=O)N[C@@H](CCCCN)C(=O)N1CCC[C@H]1C(=O)N[C@@H](CCCCN)C(=O)NCC(N)=O)[C@@H](C)O)[C@@H](C)O)[C@@H](C)O)[C@@H](C)O)c1ccc(NC(=O)c2cc(Cl)ccc2O)cc1 (X3-[X1]TKPKGTKPKGTKPKGTKPKG-NH2) | Active
10 | C[C@@H](O)[C@H](NC(=O)CNC(=O)[C@H](CCCCN)NC(=O)[C@@H]1CCCN1C(=O)[C@H](CCCCN)NC(=O)[C@@H](NC(=O)CNC(=O)[C@H](CCCCN)NC(=O)[C@@H]1CCCN1C(=O)[C@H](CCCCN)NC(=O)[C@@H](NC(=O)CNC(=O)[C@H](CCCCN)NC(=O)[C@@H]1CCCN1C(=O)[C@H](CCCCN)NC(=O)[C@@H](NC(=O)CO/N=C\c1ccc(O)c(C(=O)Nc2ccc(C(F)(F)F)cc2)c1)[C@@H](C)O)[C@@H](C)O)[C@@H](C)O)C(=O)N[C@@H](CCCCN)C(=O)N1CCC[C@H]1C(=O)N[C@@H](CCCCN)C(=O)NCC(N)=O (X4-TKPKGTKPKGTKPKGTKPKG-NH2) | Active
11 | CCCC(=O)NCCCC[C@H](NC(=O)[C@@H]1CCCN1C(=O)[C@H](CCCCN)NC(=O)[C@@H](NC(=O)CO/N=C(\C)c1ccc(NC(=O)c2cc(Br)ccc2O)cc1)[C@@H](C)O)C(=O)NCC(=O)N[C@H](C(=O)N[C@@H](CCCCN)C(=O)N1CCC[C@H]1C(=O)N[C@@H](CCCCN)C(=O)NCC(=O)N[C@H](C(=O)N[C@@H](CCCCN)C(=O)N1CCC[C@H]1C(=O)N[C@@H](CCCCN)C(=O)NCC(=O)N[C@H](C(=O)N[C@@H](CCCCN)C(=O)N1CCC[C@H]1C(=O)N[C@@H](CCCCN)C(=O)NCC(N)=O)[C@@H](C)O)[C@@H](C)O)[C@@H](C)O ({Benzoyl(5-Br-2-OH)}-[X1]TKPK(Butyryl)GTKPKGTKPKGTKPKG-NH2) | Active
12 | CCCCCCCCCC(=O)NCCCC[C@H](NC(=O)[C@@H]1CCCN1C(=O)[C@H](CCCCN)NC(=O)[C@@H](NC(=O)CO/N=C(\C)c1ccc(NC(=O)c2cc(Br)ccc2O)cc1)[C@@H](C)O)C(=O)NCC(N)=O ({Benzoyl(5-Br-2-OH)}-[X1]TKPK(Decanoyl)G-NH2) | Active
13 | CCCCCCCCCC(=O)NCCCC[C@H](NC(=O)[C@@H]1CCCN1C(=O)[C@H](CCCCN)NC(=O)[C@@H](NC(=O)CO/N=C(\C)c1ccc(NC(=O)c2cc(Br)ccc2O)cc1)[C@@H](C)O)C(=O)NCC(=O)N[C@H](C(=O)N[C@@H](CCCCN)C(=O)N1CCC[C@H]1C(=O)N[C@@H](CCCCN)C(=O)NCC(=O)N[C@H](C(=O)N[C@@H](CCCCN)C(=O)N1CCC[C@H]1C(=O)N[C@@H](CCCCN)C(=O)NCC(=O)N[C@H](C(=O)N[C@@H](CCCCN)C(=O)N1CCC[C@H]1C(=O)N[C@@H](CCCCN)C(=O)NCC(N)=O)[C@@H](C)O)[C@@H](C)O)[C@@H](C)O ({Benzoyl(5-Br-2-OH)}-[X1]TKPK(Decanoyl)GTKPKGTKPKGTKPKG-NH2) | Active
14 | CCCCCCCCCCCCCCCC(=O)NCCCC[C@H](NC(=O)[C@@H]1CCCN1C(=O)[C@H](CCCCN)NC(=O)[C@@H](NC(=O)CO/N=C(\C)c1ccc(NC(=O)c2cc(Br)ccc2O)cc1)[C@@H](C)O)C(=O)NCC(N)=O ({Benzoyl(5-Br-2-OH)}-[X1]TKPK(Palmitoyl)G-NH2) | Active
15 | CCCCCCCCCCCCCCCC(=O)NCCCC[C@H](NC(=O)[C@@H]1CCCN1C(=O)[C@H](CCCCN)NC(=O)[C@@H](NC(=O)CO/N=C(\C)c1ccc(NC(=O)c2cc(Br)ccc2O)cc1)[C@@H](C)O)C(=O)NCC(=O)N[C@H](C(=O)N[C@@H](CCCCN)C(=O)N1CCC[C@H]1C(=O)N[C@@H](CCCCN)C(=O)NCC(=O)N[C@H](C(=O)N[C@@H](CCCCN)C(=O)N1CCC[C@H]1C(=O)N[C@@H](CCCCN)C(=O)NCC(=O)N[C@H](C(=O)N[C@@H](CCCCN)C(=O)N1CCC[C@H]1C(=O)N[C@@H](CCCCN)C(=O)NCC(N)=O)[C@@H](C)O)[C@@H](C)O)[C@@H](C)O ({Benzoyl(5-Br-2-OH)}-[X1]TKPK(Palmitoyl)GTKPKGTKPKGTKPKG-NH2) | Active
16 | C/C(=N\OCC(=O)NCCCC[C@H](NC(=O)[C@@H]1CCCN1C(=O)[C@H](CCCCN)NC(=O)[C@@H](NC(=O)CO/N=C(\C)c1ccc(NC(=O)c2cc(Br)ccc2O)cc1)[C@@H](C)O)C(=O)NCC(=O)N[C@H](C(=O)N[C@@H](CCCCN)C(=O)N1CCC[C@H]1C(=O)N[C@@H](CCCCN)C(=O)NCC(=O)N[C@H](C(=O)N[C@@H](CCCCN)C(=O)N1CCC[C@H]1C(=O)N[C@@H](CCCCN)C(=O)NCC(=O)N[C@H](C(=O)N[C@@H](CCCCN)C(=O)N1CCC[C@H]1C(=O)N[C@@H](CCCCN)C(=O)NCC(N)=O)[C@@H](C)O)[C@@H](C)O)[C@@H](C)O)c1ccc(NC(=O)c2cc(Br)ccc2O)cc1 ({Benzoyl(5-Br-2-OH)}-[X1]TKPK(X2)GTKPKGTKPKGTKPKG-NH2) | Active
17 | C/C(=N\OCC(=O)N[C@H](C(=O)N[C@@H](CCCCN)C(=O)N1CCC[C@H]1C(=O)N[C@@H](CCCCN)C(=O)NCC(=O)N[C@H](C(=O)N[C@@H](CCCCN)C(=O)N1CCC[C@H]1C(=O)N[C@@H](CCCCN)C(=O)NCC(N)=O)[C@@H](C)O)[C@@H](C)O)c1ccc(NC(=O)c2cc(Br)ccc2O)cc1 ({Benzoyl(5-Br-2-OH)}-[X1]TKPKGTKPKG-NH2) | Active
18 | CCCCCCCCCCCCCCCC(=O)NCCCC[C@H](NC(=O)[C@@H]1CCCN1C(=O)[C@H](CCCCN)NC(=O)[C@@H](NC(=O)CNC(=O)[C@H](CCCCN)NC(=O)[C@@H]1CCCN1C(=O)[C@H](CCCCN)NC(=O)[C@@H](NC(=O)CNC(=O)[C@H](CCCCN)NC(=O)[C@@H]1CCCN1C(=O)[C@H](CCCCN)NC(=O)[C@@H](NC(=O)CO/N=C(\C)c1ccc(NC(=O)c2cc(Br)ccc2O)cc1)[C@@H](C)O)[C@@H](C)O)[C@@H](C)O)C(=O)NCC(=O)N[C@H](C(=O)N[C@@H](CCCCN)C(=O)N1CCC[C@H]1C(=O)N[C@@H](CCCCN)C(=O)NCC(N)=O)[C@@H](C)O ({Benzoyl(5-Br-2-OH)}-[X1]TKPKGTKPKGTKPK(Palmitoyl)GTKPKG-NH2) | Active
19 | C/C(=N\OCC(=O)N[C@H](C(=O)N[C@@H](CCCCN)C(=O)N1CCC[C@H]1C(=O)N[C@@H](CCCCN)C(=O)NCC(=O)N[C@H](C(=O)N[C@@H](CCCCN)C(=O)N1CCC[C@H]1C(=O)N[C@@H](CCCCN)C(=O)NCC(=O)N[C@H](C(=O)N[C@@H](CCCCN)C(=O)N1CCC[C@H]1C(=O)N[C@@H](CCCCN)C(=O)NCC(=O)N[C@H](C(=O)N[C@@H](CCCCN)C(=O)N1CCC[C@H]1C(=O)N[C@@H](CCCCN)C(=O)NCC(N)=O)[C@@H](C)O)[C@@H](C)O)[C@@H](C)O)[C@@H](C)O)c1ccc(NC(=O)c2cc(Br)ccc2O)cc1 ({Benzoyl(5-Br-2-OH)}-[X1]TKPKGTKPKGTKPKGTKPKG-NH2) | Active

From ChEMBL document CHEMBL5252539, “In vitro biological evaluation of new antimycobacterial salicylanilide-tuftsin conjugates” (Eur J Med Chem, 2017)
